According to ChEMBL document CHEMBL1123503, “Synthesis and biological activity of 3-amino-5-(3,5-diamino-6-chloropyrazin-2-yl)-1,2,4-oxadiazole: an amiloride prodrug” (1986):
“And” between values parts separate entries of the source, which are not always exact repeats. Equal entries are not always repeated.

tested on: Canis familiaris; assay: Compound was evaluated for percentage recovery from urine after administration of 0.1 mg/kg dose; assay type: functional, organism-based; parameters: dose 0.1 mg/kg; conditions: Canis lupus familiaris
In short: (§1)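 Catheterized mongrel dogs (average 14-16 kg, 6 per group) were given oral doses of 0.1-1.0 mg/kg. Urine was collected at 0-6 h and 6-24 h. Each 1-mL aliquot was partitioned between saturated Na2CO3 and ethyl acetate, and the organic phase was back-extracted into 0.5 N HCl. Amiloride in the acid phase was read spectrofluorometrically (excitation 365 nm, emission 420 nm). Results are mean ± SD, with % recovery.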

Row | Structure (SMILES) | Recovery
1 | Nc1noc(-c2nc(Cl)c(N)nc2N)n1 | 36.2% and 22.4%

tested on: Canis familiaris; assay: Compound was evaluated for percentage recovery from urine after administration of 0.3 mg/kg dose; assay type: functional, organism-based; parameters: dose 0.3 mg/kg; conditions: Canis lupus familiaris; in short: as §1

Row | Structure (SMILES) | Recovery [%]
2 | Nc1noc(-c2nc(Cl)c(N)nc2N)n1 | 24.2

tested on: Rattus norvegicus; assay: Compound was evaluated for diuretic activity determined by the ability to induce electrolytic excretion (K+) at a time period of 0-24 hr for dose 3 mg/kg; assay type: functional, Urine; conditions: not given
In short: (§2)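 Female Sprague-Dawley rats weighing 160-170 g were dosed orally at 3, 9, 27 or 81 mg/kg, housed three per cage, with three cages per dose. Urinary Na+, K+ and Cl- (mequiv × 100) and urine volume (mL) were measured over 0-5 h and 0-24 h after dosing. A placebo group was run alongside.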

Row | Structure (SMILES) | Diuretic effect
3 | Nc1noc(-c2nc(Cl)c(N)nc2N)n1 | 79

tested on: Rattus norvegicus; assay: Compound was evaluated for diuretic activity determined by the ability to induce electrolytic excretion (K+) at a time period of 0-24 hr for dose 81 mg/kg; assay type: functional, Urine; parameters: unit: mequiv × 100; conditions: not given; in short: as §2

Row | Structure (SMILES) | Diuretic effect
4 | Nc1noc(-c2nc(Cl)c(N)nc2N)n1 | 72

tested on: Rattus norvegicus; assay: Compound was evaluated for diuretic activity determined by the ability to induce electrolytic excretion (K+) at a time period of 0-24 hr for dose 9 mg/kg; assay type: functional, Urine; conditions: not given; in short: as §2

Row | Structure (SMILES) | Diuretic effect
5 | Nc1noc(-c2nc(Cl)c(N)nc2N)n1 | 102

tested on: Rattus norvegicus; assay: Compound was evaluated for diuretic activity determined by the ability to induce electrolytic excretion (K+) at a time period of 0-5 hr for dose 27 mg/kg; assay type: functional, Urine; conditions: not given; in short: as §2

Row | Structure (SMILES) | Diuretic effect
6 | Nc1noc(-c2nc(Cl)c(N)nc2N)n1 | 4

tested on: Rattus norvegicus; assay: Compound was evaluated for diuretic activity determined by the ability to induce electrolytic excretion (K+) at a time period of 0-5 hr for dose 3 mg/kg; assay type: functional, Urine; conditions: not given; in short: as §2

Row | Structure (SMILES) | Diuretic effect
7 | Nc1noc(-c2nc(Cl)c(N)nc2N)n1 | 7

tested on: Rattus norvegicus; assay: Compound was evaluated for diuretic activity determined by the ability to induce electrolytic excretion (K+) at a time period of 0-5 hr for dose 81 mg/kg; assay type: functional, Urine; conditions: not given; in short: as §2

Row | Structure (SMILES) | Diuretic effect
8 | Nc1noc(-c2nc(Cl)c(N)nc2N)n1 | 5

tested on: Rattus norvegicus; assay: Compound was evaluated for diuretic activity determined by the ability to induce electrolytic excretion (K+) at a time period of 0-5 hr for dose 9 mg/kg; assay type: functional, Urine; conditions: not given; in short: as §2

Row | Structure (SMILES) | Diuretic effect
9 | Nc1noc(-c2nc(Cl)c(N)nc2N)n1 | 4

tested on: Rattus norvegicus; assay: Compound was evaluated for diuretic activity determined by the ability to induce electrolytic excretion (Na+) at a time period of 0-24 hr for dose 27 mg/kg; assay type: functional, Urine; conditions: not given; in short: as §2

Row | Structure (SMILES) | Diuretic effect
10 | Nc1noc(-c2nc(Cl)c(N)nc2N)n1 | 292

tested on: Rattus norvegicus; assay: Compound was evaluated for diuretic activity determined by the ability to induce electrolytic excretion (Na+) at a time period of 0-24 hr for dose 3 mg/kg; assay type: functional, Urine; conditions: not given; in short: as §2

Row | Structure (SMILES) | Diuretic effect
11 | Nc1noc(-c2nc(Cl)c(N)nc2N)n1 | 184

tested on: Rattus norvegicus; assay: Compound was evaluated for diuretic activity determined by the ability to induce electrolytic excretion (Na+) at a time period of 0-24 hr for dose 81 mg/kg; assay type: functional, Urine; conditions: not given; in short: as §2

Row | Structure (SMILES) | Diuretic effect
12 | Nc1noc(-c2nc(Cl)c(N)nc2N)n1 | 396

tested on: Rattus norvegicus; assay: Compound was evaluated for diuretic activity determined by the ability to induce electrolytic excretion (Na+) at a time period of 0-24 hr for dose 9 mg/kg; assay type: functional, Urine; conditions: not given; in short: as §2

Row | Structure (SMILES) | Diuretic effect
13 | Nc1noc(-c2nc(Cl)c(N)nc2N)n1 | 269

tested on: Rattus norvegicus; assay: Compound was evaluated for diuretic activity determined by the ability to induce electrolytic excretion (Na+) at a time period of 0-5 hr for dose 27 mg/kg; assay type: functional, Urine; conditions: not given; in short: as §2

Row | Structure (SMILES) | Diuretic effect
14 | Nc1noc(-c2nc(Cl)c(N)nc2N)n1 | 67

tested on: Rattus norvegicus; assay: Compound was evaluated for diuretic activity determined by the ability to induce electrolytic excretion (Na+) at a time period of 0-5 hr for dose 3 mg/kg; assay type: functional, Urine; conditions: not given; in short: as §2

Row | Structure (SMILES) | Diuretic effect
15 | Nc1noc(-c2nc(Cl)c(N)nc2N)n1 | 64

tested on: Rattus norvegicus; assay: Compound was evaluated for diuretic activity determined by the ability to induce electrolytic excretion (Na+) at a time period of 0-5 hr for dose 81 mg/kg; assay type: functional, Urine; conditions: not given; in short: as §2

Row | Structure (SMILES) | Diuretic effect
16 | Nc1noc(-c2nc(Cl)c(N)nc2N)n1 | 135

tested on: Rattus norvegicus; assay: Compound was evaluated for diuretic activity determined by the ability to induce electrolytic excretion (Na+) at a time period of 0-5 hr for dose 9 mg/kg; assay type: functional, Urine; conditions: not given; in short: as §2

Row | Structure (SMILES) | Diuretic effect
17 | Nc1noc(-c2nc(Cl)c(N)nc2N)n1 | 69

tested on: Rattus norvegicus; assay: Compound was evaluated for diuretic activity determined by the ability of to induce electrolytic excretion (Cl-) at a time period of 0-24 hr for dose 3 mg/kg; assay type: functional, Urine; conditions: not given; in short: as §2

Row | Structure (SMILES) | Diuretic effect
18 | Nc1noc(-c2nc(Cl)c(N)nc2N)n1 | 152

tested on: Rattus norvegicus; assay: Compound was evaluated for diuretic activity determined by the ability to induce electrolytic excretion (Cl-) at a time period of 0-24 hr for dose 27 mg/kg; assay type: functional, Urine; conditions: not given; in short: as §2

Row | Structure (SMILES) | Diuretic effect
19 | Nc1noc(-c2nc(Cl)c(N)nc2N)n1 | 258

tested on: Rattus norvegicus; assay: Compound was evaluated for diuretic activity determined by the ability to induce electrolytic excretion (Cl-) at a time period of 0-24 hr for dose 81 mg/kg; assay type: functional, Urine; conditions: not given; in short: as §2

Row | Structure (SMILES) | Diuretic effect
20 | Nc1noc(-c2nc(Cl)c(N)nc2N)n1 | 344

tested on: Rattus norvegicus; assay: Compound was evaluated for diuretic activity determined by the ability to induce electrolytic excretion (Cl-) at a time period of 0-24 hr for dose 9 mg/kg; assay type: functional, Urine; conditions: not given; in short: as §2

Row | Structure (SMILES) | Diuretic effect
21 | Nc1noc(-c2nc(Cl)c(N)nc2N)n1 | 235

tested on: Rattus norvegicus; assay: Compound was evaluated for diuretic activity determined by the ability to induce electrolytic excretion (Cl-) at a time period of 0-5 hr for dose 3 mg/kg; assay type: functional, Urine; conditions: not given; in short: as §2

Row | Structure (SMILES) | Diuretic effect
22 | Nc1noc(-c2nc(Cl)c(N)nc2N)n1 | 36

tested on: Rattus norvegicus; assay: Compound was evaluated for diuretic activity determined by the ability to induce electrolytic excretion (Cl-) at a time period of 0-5 hr for dose 81 mg/kg; assay type: functional, Urine; conditions: not given; in short: as §2

Row | Structure (SMILES) | Diuretic effect
23 | Nc1noc(-c2nc(Cl)c(N)nc2N)n1 | 73

tested on: Rattus norvegicus; assay: Compound was evaluated for diuretic activity determined by the ability to induce electrolytic excretion (Cl-) at a time period of 0-5 hr for dose 9 mg/kg; assay type: functional, Urine; conditions: not given; in short: as §2

Row | Structure (SMILES) | Diuretic effect
24 | Nc1noc(-c2nc(Cl)c(N)nc2N)n1 | 35

tested on: Rattus norvegicus; assay: Compound was evaluated for diuretic activity determined by the ability to induce electrolytic excretion (K+) at a time period of 0-24 hr for dose 27 mg/kg; assay type: functional, Urine; conditions: not given; in short: as §2

Row | Structure (SMILES) | Diuretic effect
25 | Nc1noc(-c2nc(Cl)c(N)nc2N)n1 | 79

tested on: Rattus norvegicus; assay: Urine volumes in Sprague-Dawley rats was determined at time period of 0-5 hours dose 81 mg/kg; assay type: functional; conditions: not given; in short: as §2

Row | Structure (SMILES) | Urine volume [mL]
26 | Nc1noc(-c2nc(Cl)c(N)nc2N)n1 | 25

tested on: Rattus norvegicus; assay: Urine volumes in Sprague-Dawley rats was determined at time period of 0-5 hours dose 9 mg/kg; assay type: functional; conditions: not given; in short: as §2

Row | Structure (SMILES) | Urine volume [mL]
27 | Nc1noc(-c2nc(Cl)c(N)nc2N)n1 | 28

tested on: Rattus norvegicus; assay: Urine volumes in Sprague-Dawley rats was determined at time period of 0-5 hours dose 27 mg/kg; assay type: functional; conditions: not given; in short: as §2

Row | Structure (SMILES) | Urine volume [mL]
28 | Nc1noc(-c2nc(Cl)c(N)nc2N)n1 | 26

tested on: Rattus norvegicus; assay: Urine volumes in Sprague-Dawley rats was determined at time period of 0-5 hours dose 3 mg/kg; assay type: functional; conditions: not given; in short: as §2

Row | Structure (SMILES) | Urine volume [mL]
29 | Nc1noc(-c2nc(Cl)c(N)nc2N)n1 | 24

tested on: Rattus norvegicus; assay: Compound was evaluated for diuretic activity determined by the ability to induce electrolytic excretion (Cl-) at a time period of 0-5 hr for dose 27 mg/kg; assay type: functional, Urine; conditions: not given; in short: as §2

Row | Structure (SMILES) | Diuretic effect
30 | Nc1noc(-c2nc(Cl)c(N)nc2N)n1 | 32

tested on: Canis familiaris; assay: Compound was evaluated for urinary levels (mg) after administration at time period; conditions: not given

Row | Structure (SMILES) | Urinary level [mg]
31 | Nc1noc(-c2nc(Cl)c(N)nc2N)n1 | 0.42

tested on: Canis familiaris; assay: Diuretic activity in mongrel dog was determined by the ability to induce electrolytic excretion (K+) at a time period of 0-5 hr after administration of 5 mg/kg dose.; conditions: not given

Row | Structure (SMILES) | Diuretic effect
32 | Nc1noc(-c2nc(Cl)c(N)nc2N)n1 | 0.9

tested on: Canis familiaris; assay: Diuretic activity in mongrel dog was determined by the ability to induce electrolytic excretion (CL-) at a time period of 0-5 hr after administration of 5 mg/kg dose.; conditions: not given

Row | Structure (SMILES) | Diuretic effect
33 | Nc1noc(-c2nc(Cl)c(N)nc2N)n1 | 4.3

tested on: Canis familiaris; assay: Diuretic activity in mongrel dog was determined by the ability to induce electrolytic excretion (Na+) at a time period of 0-5 hr after administration of 5 mg/kg dose.; conditions: not given

Row | Structure (SMILES) | Diuretic effect
34 | Nc1noc(-c2nc(Cl)c(N)nc2N)n1 | 6.5
